IMP-1 inhibitor: inhibitors of Pseudomonas aeruginosa IMP-1 metallo-beta-lactamase; purified IMP-1, nitrocefin hydrolysis, epi-absorbance fluorescence; inhibition, % at 5.6 µM; actives 0.45% (n = 290,000); AID 1556;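 active = inhibition above the mean plus 3 SD of all compounds in the same screening run, cut at about 4.5% in these data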
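System: purified recombinant IMP-1 beta-lactamase. Medium: Zinc- and detergent-supplemented HEPES buffer, pH 7.1. Compound: one 5.6 µM dose […]. Schedule: 15 min preincubation plus 25 min reaction at 25 °C. Technique: Epi-absorbance fluorescence, 480 nm excitation, 530 nm emission.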
VIM-2 inhibitor: inhibitors of Pseudomonas aeruginosa VIM-2 metallo-beta-lactamase. purified VIM-2, nitrocefin hydrolysis, epi-absorbance fluorescence. inhibition, % at 5.6 µM. actives 0.89% (n = 290,000);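 active = inhibition above the mean of all tested compounds plus 3 SD, cutoff set per screening run, cut at about 7.5% in these data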;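 also: red hydrolysis product quenches plate fluorescence so inhibitors raise well fluorescence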
procasp3 activ: activates human procaspase-3; recombinant procaspase-3 D3A, Ac-DEVD-pNA absorbance 405 nm; actives 0.11% (n = 330,000); P42574; activation, % at 8.5 µM;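 active = activation above the mean of all tested compounds plus 3 SD, cut at about 21% in these data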
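assay system = Procaspase-3 D3A mutant | signal = absorbance at 405 nm, 0 and 120 min | times = 1 h preincubation plus 2 h reaction at 25 °C | repeats = single replicate | read-out = % activation between DMSO and enzyme-spiked controls | medium = Zinc-free HEPES saline buffer with Triton X-100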
procasp7 counter: counter-screen for procaspase-3 activators: activators of human procaspase-7; activation, % at 8.5 µM; recombinant procaspase-7, Ac-DEVD-pNA absorbance 405 nm; D23A/D198A/D206A triple mutant, cannot self-cleave; scale: DMSO 0, 5 µM enzyme 100; actives 0.093% (n = 330,000); P55210;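 active = percent activation above the screen-wide mean plus 3 SD, cut at about 25% in these data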
Target sequence (P55210 whole entry D23A/D198A/D206A): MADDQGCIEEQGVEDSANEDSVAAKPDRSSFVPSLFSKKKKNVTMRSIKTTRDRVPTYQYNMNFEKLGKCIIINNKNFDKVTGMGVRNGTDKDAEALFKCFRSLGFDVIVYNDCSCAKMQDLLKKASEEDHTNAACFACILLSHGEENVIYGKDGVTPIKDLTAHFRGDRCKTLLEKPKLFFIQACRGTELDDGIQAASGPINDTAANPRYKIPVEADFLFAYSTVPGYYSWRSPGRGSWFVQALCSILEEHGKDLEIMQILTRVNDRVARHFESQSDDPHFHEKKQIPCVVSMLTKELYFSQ
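signal = Epi-absorbance of released pNA at 405 nm, two timepoints | assay system = Uncleavable procaspase-7 mutant enzyme | reagent = Ac-DEVD-pNA substrate, 400 µM as added | times = 1 h enzyme–compound preincubation and 2 h substrate reaction, both 25 °C | benchmarks = low DMSO alone, high DMSO plus 5 µM PC-7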
Neddyl block: inhibitors of human cullin neddylation; P61081+Q13564; TR-FRET cullin neddylation, biochemical; calls only at 25 µM; actives 0.58% (n = 360,000); AID 651699; in the data active = inhibition above about 36%
PolyA inhibitor: yeast polyadenylation inhibition; activity score, % at 12 µM; S. cerevisiae SKY197-pL101 polyadenylation reporter, beta-gal luminescence; efflux-impaired pdr1/pdr3 knockout yeast; score 100 = 6 SD above DMSO; actives 0.02% (n = 300,000);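 active = lowest replicate activity score at least 50, where 100 means six control SD above control mean; inconclusive = lowest score under 50 but half or more replicates reach 50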;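 also: yeast exposed to compound for 9 h at 30 °C; higher score means more reporter readthrough which indicates perturbed polyadenylation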
Hits are given with their value; . = inactive; ? = inconclusive; / = no result shown; + = active, no number. In the library only some 1.7% were active in any assay of this set; here they are far more common.

SMILES	IMP-1 inhibitor	VIM-2 inhibitor	procasp3 activ	procasp7 counter	Neddyl block	PolyA inhibitor
O=C(N/N=C/c1coc2ccccc2c1=O)c1ccncc1	.	.	/	/	.	.
c1ccc2c(NCCc3c[nH]c4ccccc34)c3ccccc3nc2c1	.	8.1	.	.	.	.
Cc1cc(C(C)C)n2c(nc3ccccc32)c1C#N	.	.	.	.	/	.
c1ccc2nc(-c3nc4ccccc4o3)ccc2c1	.	.	.	.	+	.
Cn1c(-c2ccc(Br)o2)nc2cc(Br)ccc21	.	8.0	.	.	.	/
Nc1ccc(O)cc1C(=O)OCC(=O)c1ccc(C2CCCCC2)cc1	.	.	.	.	+	.
O=C(c1ccc(S(=O)(=O)N2CCCCCC2)cc1)N1CCC(CN2C(=O)c3cccc4cccc(c34)C2=O)CC1	5.2	.	.	.	/	.
CC(C)(C)c1ccc(/C=N/n2cnnc2)cc1	.	.	.	.	.	.
Cc1cc(OC(=O)c2ccccc2Cl)c([N+](=O)[O-])c(=O)[nH]1	.	.	.	.	.	.
CCOCCCNC(=O)c1ccc(Br)cc1	.	.	.	.	.	.
O=C(NN=Cc1ccc(O)cc1O)c1ccccc1NS(=O)(=O)c1cccs1	/	/	.	.	+	/
CC1(C(=O)Nc2cccc3cccnc23)CCN1Cc1ccccc1OC(F)F (stereo unspecified)	/	/	/	/	.	/
Cc1cccc2c3nc4ccccc4nc3n(C)c12	.	9.7	.	.	.	.
CCN(CC)c1cc(C)c2cc(NC(=O)c3ccccc3F)ccc2n1	.	.	.	.	.	.
CCOC(=O)c1cccc2c1-c1ccccc1/C2=N/O	.	.	.	.	.	.
COc1ccc2cc3cc(C(=O)NCCCN4CCC(C)CC4)oc3nc2c1	.	9.9	.	.	/	.
Cc1c(-n2c(SCC(=O)O)nnc2-c2ccccc2Br)c(=O)n(-c2ccccc2)n1C	.	12	.	.	.	.
COc1ccc(C=NNC(=O)c2ccccc2NS(=O)(=O)c2cccs2)cc1O	/	/	.	.	.	/
Cc1cc(-c2ccc(C)c(S(=O)(=O)Nc3cccc(CN4CCCC4)c3)c2)on1	.	.	.	.	.	.
O=C1CSC(=S)N1c1cccc(F)c1	4.9	.	.	.	.	.
CC(C)c1nc(SCC(=O)Nc2ccc(N(C)C)cc2)c2ccccc2n1	5.2	.	.	.	.	.
CN1C(=O)c2cccc3c(S(=O)(=O)NCCc4ccccc4)ccc1c23	.	.	.	.	/	.
CCOC(=O)c1nn(-c2ccc(OCC)cc2)c2nc(CC(C)C)c(C#N)c(=O)n12	.	.	.	.	/	.
CC(=O)c1cccc(CN2CCC(CO)(CCOc3ccccc3)CC2)c1	.	.	.	.	.	.
CC1CCCCN1CCNC(=O)C1CC(=O)N(c2ccc(F)c(Cl)c2)C1 (stereo unspecified)	.	.	.	.	.	.
SMILES	IMP-1 inhibitor	VIM-2 inhibitor	procasp3 activ	procasp7 counter	Neddyl block	PolyA inhibitor
CCn1cc([N+](=O)[O-])c(C(=O)Nc2ccn(Cc3ccccc3)n2)n1	.	12	.	.	.	.
CNC(=O)c1c(NC(=O)c2cccc(N3C(=O)CCC3=O)c2)sc2c1CCCC2	.	.	.	.	/	.
CC1(C)Oc2ccc3ccc(=O)oc3c2-c2cn[nH]c21	.	8.0	.	.	.	.
Cc1ccc(CN2C(=O)/C(=C\c3ccc(C(=O)NCc4cccnc4)cc3)Oc3ccccc32)cc1	.	.	27	.	/	.
CCOc1ccc(CNC(=O)Cn2nc(C)c3c(C)n(-c4ccc(C)cc4)nc3c2=O)cc1	11	.	.	.	.	.
Cc1cc(Nc2ccc(Cl)cc2)n(-c2ccccc2)n1	.	.	.	.	.	.
C/C(=N\NC(=S)NCCc1ccccc1)c1ccc(Cl)cc1	.	.	.	.	.	.
COc1cc(OC)cc(C(=O)NNC(=O)C2CSC3(C)CCC(=O)N23)c1 (stereo unspecified)	/	/	.	.	.	/
CC(=O)Nc1ccc(S(=O)(=O)C(C#N)c2nc3ccccc3nc2NCCN2CCOCC2)cc1 (stereo unspecified)	.	.	.	.	/	.
